A selection: hits, their analogues and other compounds. The true share with any hit is near 2.5%.
MC4R antag cAMP: antagonists of human melanocortin 4 receptor (MC4R); 0.48% of 360,000 active; inhibition, % at 6.5 µM; P32245; AID 540295; MC4R-expressing cells, MTII-stimulated cAMP, LANCE TR-FRET;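 active = inhibition above its plate's cutoff, the mean of tested wells on that plate plus 3 SD, cut at about 29% in these data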
Target sequence (P32245 whole entry, looked up): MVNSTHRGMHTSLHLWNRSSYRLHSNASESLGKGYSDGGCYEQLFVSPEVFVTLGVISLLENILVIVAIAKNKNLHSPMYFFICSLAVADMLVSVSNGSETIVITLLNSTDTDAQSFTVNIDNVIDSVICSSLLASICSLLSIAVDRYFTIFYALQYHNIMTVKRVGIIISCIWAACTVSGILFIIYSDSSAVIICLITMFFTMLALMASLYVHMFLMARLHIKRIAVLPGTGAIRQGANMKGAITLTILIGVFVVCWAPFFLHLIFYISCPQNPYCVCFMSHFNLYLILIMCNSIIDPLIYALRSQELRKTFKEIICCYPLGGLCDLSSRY
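system = U2OS cells with stable human MC4R expression | also added = Melanotan II challenge after compound preincubation | dosing = one concentration, 6.5 µM nominal | incubation = compound 30 min, challenge 1 h, detection 1 h | measured by = TR-FRET with Eu-cAMP and labeled anti-cAMP, 671 nm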
NALP1 yeast inh: NALP1 inhibition; inhibition, % at 10 µM; S. cerevisiae NALP1/ASC/caspase-1 growth, X-gal OD620, 72 h; AID 2071; 0.61% of 280,000 active; in the data active = inhibition mostly above about 24%, no sharp cut-off; inactive = mostly below about 32%
NLRP3 yeast inh: NALP3 inhibition in yeast. inhibition, % at 10 µM. 0.39% of 330,000 active. AID 2825. Yeast reconstituted NLRP3/ASC/caspase-1, beta-gal luminescence, 24 h;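 active = inhibition of 50% or more; inactive = inhibition below 50%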
MC4R barr agon: activates human MC4R beta-arrestin recruitment | P32245 | U2OS MC4R beta-arrestin complementation, luminescence; percent of melanotan II response, DMSO zero | activation, % at 8.9 µM | 0.98% of 360,000 active;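 active = activation above a per-plate cutoff, the mean activation of sample wells on that plate plus 3 SD, cut at about 8% in these data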
A1 inh: inhibitors of the anti-apoptotic protein A1, read as caspase activation; MEF A1-2A-BIM cells, Caspase-Glo 3/7 luminescence, 3 h; percent of clofoctol response, vehicle zero; caspase activation, % (no concentration beside the values); 0.066% of 330,000 active;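 active = over half of replicate activation scores above 10%, or exactly half above 10 with the replicate mean above 10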
Tb MetRS inh: blocks T. brucei methionyl-tRNA synthetase activity; purified T. brucei MetRS, ATP depletion, Kinase-Glo luminescence; inhibition, % at 11.9 µM; 0.4% of 360,000 active;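 active = inhibition above a per-plate cutoff of the control wells' mean inhibition plus 3 SD, cut at about 5.5% in these data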
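Material – parasite MetRS enzyme · Medium – HEPES-MgCl2-KCl buffer plus DTT, spermine, BSA, pyrophosphatase · Reagent – ATP, methionine and E. coli bulk tRNA substrates · Times – 15 min enzyme-compound preincubation, 2 h reaction, 10 min detection, 25 °C · Measured by – luminescence of leftover ATP · Evaluation – percent inhibition relative to median high and low control wells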
NALP3 yeast conf: NALP3 inhibition confirmation in yeast | shares compounds with NLRP3 yeast inh | yeast expressing human NALP3, luminescence | inhibition, % at 10 µM | 81% of 1,300 active | AID 435006; in the data active = inhibition above about 48%
Casp1 ASC ctr: active in yeast caspase-1-ASC counter-screen for NALP3 inhibitors | 66% of 1,000 active | yeast expressing Caspase-1-ASC, luminescence counter screen | inhibition, % at 10 µM | shares compounds with NLRP3 yeast inh
NALP3 yeast rt: retest-confirmed inhibitor of NALP3 in yeast. shares compounds with NLRP3 yeast inh. yeast expressing human NALP3, luminescence read-out. inhibition, % at 10 µM. 53% of 1,000 active
A number is an active result; n = inactive; x = no result given; + = active, no number. Rule as the data show it, unless noted: active = inhibition above about 50%; inactive = the rest.

SMILES	MC4R antag cAMP	NALP1 yeast inh	NLRP3 yeast inh	MC4R barr agon	A1 inh	Tb MetRS inh	NALP3 yeast conf	Casp1 ASC ctr	NALP3 yeast rt
O=C(NCCc1cccc(Cl)c1)c1ccc(Cl)c([N+](=O)[O-])c1	n	n	n	n	n	n	x	x	x
CCCCOc1ccc(C(=O)Oc2ccc(C)nc2)cc1	n	n	79.6	n	n	n	86.7	92.4	83.8
O=C(Nc1cnc2ccccc2c1)c1ccco1	n	n	52	n	n	n	n	n	n
C(=C\n1nnc2ccccc21)/c1ccccn1	n	x	53.1	n	n	n	71.4	n	x
O=C(Nc1cccc(S(=O)(=O)N2CCCC2)c1)c1ccc2ccccc2n1	n	n	n	n	n	n	n	x	x
O=[N+]([O-])c1ccc(O)c2ncccc12	n	158	83	n	n	n	92	99	98
O=C(Nc1cccc(S(=O)(=O)N2CCCCC2)c1)c1ccc2ccccc2n1	n	n	n	n	n	n	n	x	x
CCn1c2ccccc2c2cc(/C=N/n3cn[nH]c3=S)ccc21	n	n	67.9	n	n	n	74.4	82.2	62.9
Cc1cccc(N(C)c2ccc3cc(S(=O)(=O)N4CCCC4)ccc3n2)c1	n	n	68.4	n	n	n	79.3	74.9	58.1
O=C1OCC/C1=C\c1ccc2c(c1)OCO2	n	n	n	n	n	n	x	x	x
CCOC(=O)Cc1csc(NC(=O)c2ccc(Br)s2)n1	x	39	67	x	n	x	76	x	x
C1=NN(c2ccccc2)C=NN1c1ccccc1	n	x	x	n	x	n	x	x	x
COCCOc1ccc(C(F)(F)F)cc1NC(=O)c1ccc(F)cc1	n	x	n	n	n	n	x	x	x
CCNCCNC(=O)c1c(O)c2cccc3c2n(c1=O)CCC3	n	n	52.8	n	n	n	74.2	n	n
COc1cccc(CN(C)C(=O)CCNC(=O)c2ccco2)c1	n	x	n	n	n	n	x	x	x
N#Cc1ccc(OS(=O)(=O)c2ccc(-c3ccon3)s2)cc1	n	n	x	n	n	n	x	x	x
O=C1/C(=C\c2ccc3c(c2)OCO3)CCC/C1=C/c1ccc2c(c1)OCO2	n	n	n	n	n	n	48.8	n	n
C=C(C)[C@H]1CC=C(C)C(=O)C1	n	x	n	n	n	n	x	x	x
COC(=O)N/N=C\c1cc2c(cc1Br)OCO2	n	n	n	n	n	n	x	x	x
COc1ccc(C(=O)NNC(=S)NC(=O)c2ccc(Cl)cc2)cc1	x	x	54.4	x	n	x	57.8	59.8	58.0
Cc1cc2ncn(S(=O)(=O)N3CCCCC3)c2cc1C	n	n	69	n	n	n	61	74	68
CCN1C(=O)CS/C1=N\S(=O)(=O)c1ccc(Cl)cc1	n	n	n	n	n	n	x	x	x
COc1ccc(-n2cnc3cc(NC(=O)c4ccco4)ccc32)cc1	n	n	58	n	n	n	80	62	70
COc1ccc(OC)c2sc(NC(=O)CCS(=O)(=O)c3ccccc3)nc12	n	x	n	n	n	n	x	x	x
Cc1cc(Nc2ccccc2)nc2cc(O)ccc12	n	52	70	n	n	n	82	91	60
SMILES	MC4R antag cAMP	NALP1 yeast inh	NLRP3 yeast inh	MC4R barr agon	A1 inh	Tb MetRS inh	NALP3 yeast conf	Casp1 ASC ctr	NALP3 yeast rt
O=C(C1CCCCC1)N1C[C@H](O)[C@@H](n2cc(C3CC3)nn2)C[C@@H]1c1ccccc1	n	x	x	n	x	n	x	x	x
Cc1ccc(C(=O)N2CC(=O)NC(=O)C2)cc1	n	n	50.6	n	n	n	49.0	n	n
O=C(OCC(=O)c1ccc[nH]1)c1ccc(S(=O)(=O)C(F)F)cc1	n	x	x	n	x	n	x	x	x
CC(C)NC(=O)COc1coc(CN2CCN(C(=O)c3ccco3)CC2)cc1=O	n	x	n	n	n	n	x	x	x
CC(C)c1ccc(NC(=O)CCc2ccccc2)cc1	n	n	n	n	n	n	x	x	x
FC(F)(F)c1cc(-c2ccccc2)nc(NCc2cccnc2)n1	n	n	53.9	n	n	n	n	x	x
Cc1cccc(CNC(=O)c2ccc3c(c2)N(C)CCS3)c1	n	n	n	n	n	n	x	x	x
O=C(Nc1cccnc1)c1cc(-c2ccccc2)on1	n	n	50.2	n	n	n	n	x	x
Cc1nc2cc(NC(=O)c3ccc([N+](=O)[O-])s3)ccc2s1	n	n	60.6	n	n	n	68.1	x	x
COCCNC(=O)C1CCCN(C(=O)c2cncc(Br)c2)CC1 (centres undefined)	n	x	x	n	x	n	x	x	x
O=C(COC(=O)C1CCCC1)NCc1ccc(Cl)cc1	n	n	n	n	n	n	x	x	x
CCC(=Nc1ccccc1O)C1=C(O)CC(c2ccccc2)CC1=O (centres undefined)	n	n	62	n	n	n	74	55	56
COc1ccc(Nc2cc(C)c3ccc(O)cc3n2)cc1	n	+	76	n	n	n	91	x	x
Cc1nc2ccc(NC(=O)c3cccs3)cc2s1	n	n	64.6	n	n	n	77.4	62.0	71.2
O=C(CC(=O)c1c(F)cccc1Cl)c1ccccc1O	n	n	51	n	n	n	70	61	n
CC1CCCN(CCOc2cccc(Oc3ccccc3)c2)C1 (centres undefined)	n	n	50	n	n	n	56	n	n
O=C1NC(=Nc2ccccc2)S/C1=C\c1cccs1	n	x	56.1	n	n	n	n	x	x
C/C(CCC12CC3CC(CC(C3)C1)C2)=N\NC(N)=S	n	n	58.0	n	n	n	50.2	69.9	n
COc1cccc(NC(=O)CN(C)C(=O)c2cc(S(=O)(=O)N3CCCCCC3)ccc2OC)c1	n	x	n	n	n	n	x	x	x
CCCCCCCCCCCCCCCC[N+](C)(C)CCN(Cc1ccc(OC)cc1)c1ncccn1	42.9	x	52.4	11.8	n	n	n	x	x
O=C(CCS(=O)(=O)c1ccccc1)N(CCCN1CCOCC1)c1nc2c(F)cccc2s1	n	x	56.6	n	n	n	71.6	n	52.6
C=C1[C@@H](O)[C@H](CC(C)C)N(Cc2ccccc2Br)S1(=O)=O	n	x	x	n	x	n	x	x	x

Screens (PubChem)
